Data published in ChEMBL document CHEMBL3992564, “Design and synthesis of novel, potent and selective hypoxanthine analogs as adenosine A1 receptor antagonists and their biological evaluation” (Bioorg Med Chem, 2017).
Values after ≈ are worked out from the molar mass of the structure shown.

Columns and labels:
[1] = target: CYP2C9 (Homo sapiens, UniProt P11712); test: Inhibition of CYP2C9 (unknown origin) at 5 uM relative to control; format: ADME
[2] = Metabolic stability in rat liver microsomes assessed as parent compound remaining measured after 30 mins in presence of NADPH; format: ADME, microsome; conditions: read-out: Stability
[3] = Thermodynamic solubility of the compound in pH 7.4 solution; format: physicochemical; conditions: read-out: Therm_solubility
[4] = Drug metabolism assessed as N-oxidation by metabolic soft spot analysis; format: physicochemical
[5] = tested on: Liver; test: Metabolic stability in human liver microsomes assessed as metabolic rate measured after 30 mins in presence of NADPH; format: ADME, microsome; conditions: 0.5 h
[6] = Protein binding in rat plasma at 5 uM; format: ADME, cell-free; conditions: read-out: PPB (converted)
[7] = Drug metabolism assessed as hydroxylation at C-8 cyclopentyl by metabolic soft spot analysis; format: physicochemical
[8] = target: CYP3A4 (Homo sapiens, UniProt P08684); test: Inhibition of CYP3A4 (unknown origin) at 5 uM relative to control; format: ADME
[9] = target: T1, Adenosine receptor A2b (Homo sapiens) (UniProt P29275); test: Antagonist activity at human adenosine A2B receptor expressed in HEK293 cells assessed as reduction in NECA-induced increase in cAMP level at 1 uM preincubated for 15 mins followed by NECA addition measured after 15 mins by HTRF assay relative to control; format: functional, cell-based
T1 sequence (whole entry): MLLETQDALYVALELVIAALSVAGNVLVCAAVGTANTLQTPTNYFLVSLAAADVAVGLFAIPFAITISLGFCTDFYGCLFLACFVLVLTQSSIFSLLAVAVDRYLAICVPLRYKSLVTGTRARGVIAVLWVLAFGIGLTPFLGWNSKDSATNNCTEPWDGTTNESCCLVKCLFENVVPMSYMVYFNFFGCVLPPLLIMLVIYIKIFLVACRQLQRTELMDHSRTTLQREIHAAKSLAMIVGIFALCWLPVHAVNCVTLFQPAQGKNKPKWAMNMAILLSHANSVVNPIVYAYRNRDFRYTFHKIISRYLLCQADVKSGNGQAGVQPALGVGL
In short: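 Overnight HEK-A1 or HEK-A2B cultures were treated with 1 U/mL ADA for 90 min at 37°C. Compound was added for 15 min, then agonist for 15 min (1 nM CPA for A1; 70 nM NECA for A2B) at room temperature in incomplete DMEM with ADA. Rolipram (20 µM) was included for A1 only. cAMP was read by HTRF.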

[10] = Elimination half life in Wistar rat at 3 mg/kg, iv by LC-Ms/MS analysis; format: ADME, organism-based; conditions: in vivo, read-out: beta t1/2 (converted)
In short: (§1)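 Male Wistar rats (230 ± 15 g), fasted overnight with water available. IV dose of 3 mg/kg given by tail vein as a solution (0.6 mg/mL, 5 mL/kg). PO dose of 5 mg/kg given by gavage as a suspension. Blood was collected into K2EDTA at 0.008 (IV only) to 24 h and plasma was spun off. Samples were precipitated with acetonitrile and run on LC/MS/MS. Parameters came from non-compartmental analysis of individual animals, mean of n = 4.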

[11] = target: Adenosine receptor A2a (Homo sapiens, UniProt P29274); test: Displacement of [3H]ZM241385 from human adenosine A2A receptor expressed in HEK293 cell membranes at 1 uM after 90 mins relative to control
In short: (§2)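 Membranes from HEK-293 cells stably transfected with human receptor, pre-treated with adenosine deaminase. Radioligands: 1 nM [3H]DPCPX (A1), 1 nM [3H]ZM241385 (A2A), 1.6 nM [3H]MRS-1754 (A2B), 2 nM [3H]HEMADO (A3). Buffers: Tris pH 7.4 (A1, A2A, A3) or pH 6.5 (A2B), with ADA. Incubated 90 min at room temperature, then filtered. Nonspecific binding defined with 100 µM NECA. Ki from 8 concentrations run in triplicate.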

[12] = target: T2, Adenosine receptor A1 (Homo sapiens, UniProt P30542); test: Displacement of [3H]DPCPX from human adenosine A1 receptor expressed in HEK293 cell membranes after 90 mins
T2 sequence (P30542 whole entry): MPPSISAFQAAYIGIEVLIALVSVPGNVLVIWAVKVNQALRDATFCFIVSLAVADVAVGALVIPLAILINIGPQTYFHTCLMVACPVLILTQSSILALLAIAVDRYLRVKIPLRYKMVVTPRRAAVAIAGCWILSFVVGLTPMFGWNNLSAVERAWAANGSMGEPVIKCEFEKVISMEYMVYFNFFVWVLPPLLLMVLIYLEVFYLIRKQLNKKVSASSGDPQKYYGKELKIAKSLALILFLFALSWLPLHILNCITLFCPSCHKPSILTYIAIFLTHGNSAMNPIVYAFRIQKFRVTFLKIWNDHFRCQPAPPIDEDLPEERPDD

[13] = Thermodynamic solubility of the compound in pH 2 solution; format: physicochemical; conditions: read-out: Therm_solubility
[14] = Clearance in Wistar rat at 3 mg/kg, iv by LC-Ms/MS analysis; format: ADME, organism-based; conditions: in vivo; in short: as §1
[15] = target: CYP2C19 (Homo sapiens, UniProt P33261); test: Inhibition of CYP2C19 (unknown origin) at 5 uM relative to control; format: ADME
[16] = target: T2, Adenosine receptor A1; test: Antagonist activity at human adenosine A1 receptor expressed in HEK293 cells assessed as reduction in CPA-mediated inhibition of forskolin-stimulated cAMP level preincubated for 15 mins followed by CPA treatment for 15 mins and subsequent addition of forskolin measured after 30 mins by HTRF assay; format: functional, cell-based
[17] = tested on: Liver; test: Metabolic stability in rat liver microsomes assessed as metabolic rate measured after 30 mins in presence of NADPH; format: ADME, microsome; conditions: 0.5 h
[18] = Thermodynamic solubility of the compound in pH 4 solution; format: physicochemical; conditions: read-out: Therm_solubility
[19] = Volume of distribution at steady state in Wistar rat at 3 mg/kg, iv by LC-Ms/MS analysis; format: ADME, organism-based; conditions: in vivo, read-out: Vdss
In short: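 Male Wistar rats (230 ± 15 g), fasted overnight with water available. IV dosing at 3 mg/kg by tail vein as solution (0.6 mg/mL, 5 mL/kg). PO dosing at 5 mg/kg by oral gavage. Serial blood sampling into K2EDTA from 0.008 (IV only) to 24 h. Plasma precipitated with acetonitrile containing internal standard and analysed by LC/MS/MS. Non-compartmental parameters calculated per animal; values are means of n = 4.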

[20] = target: T3, CYP1A2 (Homo sapiens, UniProt P05177); test: Inhibition of CYP1A2 (unknown origin) at 5 uM relative to control; format: ADME
T3 sequence (P05177 whole entry): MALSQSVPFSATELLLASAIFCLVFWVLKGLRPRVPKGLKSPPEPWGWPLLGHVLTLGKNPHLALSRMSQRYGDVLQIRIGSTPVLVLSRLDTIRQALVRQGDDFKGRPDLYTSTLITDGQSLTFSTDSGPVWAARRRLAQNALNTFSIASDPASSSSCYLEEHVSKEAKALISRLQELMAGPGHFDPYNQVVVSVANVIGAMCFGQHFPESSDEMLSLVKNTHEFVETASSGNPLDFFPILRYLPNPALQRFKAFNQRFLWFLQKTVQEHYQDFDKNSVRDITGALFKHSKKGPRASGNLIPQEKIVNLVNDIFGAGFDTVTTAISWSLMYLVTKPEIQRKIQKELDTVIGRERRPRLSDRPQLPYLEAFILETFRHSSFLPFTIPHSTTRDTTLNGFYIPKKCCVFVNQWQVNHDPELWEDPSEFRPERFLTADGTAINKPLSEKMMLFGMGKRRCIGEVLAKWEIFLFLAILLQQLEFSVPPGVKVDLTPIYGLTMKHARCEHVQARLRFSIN

[21] = AUC (0 to t) in Wistar rat at 3 mg/kg, iv by LC-Ms/MS analysis; format: ADME, organism-based; conditions: in vivo; in short: as §1
[22] = target: T1, Adenosine receptor A2b (Homo sapiens); test: Displacement of [3H]MRS-1754 from human adenosine A2B receptor expressed in HEK293 cell membranes at 1 uM after 90 mins relative to control; in short: as §2
[23] = target: T4, Adenosine receptor A3 (Homo sapiens) (UniProt P0DMS8); test: Displacement of [3H]HEMADO from human adenosine A3 receptor expressed in HEK293 cell membranes at 1 uM after 90 mins relative to control; in short: as §2
T4 sequence (whole entry): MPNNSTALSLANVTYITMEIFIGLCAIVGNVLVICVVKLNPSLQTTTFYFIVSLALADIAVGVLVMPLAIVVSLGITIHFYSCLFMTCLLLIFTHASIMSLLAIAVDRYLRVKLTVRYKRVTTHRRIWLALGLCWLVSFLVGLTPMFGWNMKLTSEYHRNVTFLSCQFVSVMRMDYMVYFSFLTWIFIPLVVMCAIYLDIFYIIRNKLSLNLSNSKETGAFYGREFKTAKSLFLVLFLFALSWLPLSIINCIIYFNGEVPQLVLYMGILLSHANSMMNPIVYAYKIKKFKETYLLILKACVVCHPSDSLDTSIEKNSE

[24] = target: CYP2D6 (Homo sapiens, UniProt P10635); test: Inhibition of CYP2D6 (unknown origin) at 5 uM relative to control; format: ADME
[25] = Metabolic stability in human liver microsomes assessed as parent compound remaining measured after 30 mins in presence of NADPH; format: ADME, microsome; conditions: read-out: Stability

Chain of CYP3A4 (P08684 whole entry): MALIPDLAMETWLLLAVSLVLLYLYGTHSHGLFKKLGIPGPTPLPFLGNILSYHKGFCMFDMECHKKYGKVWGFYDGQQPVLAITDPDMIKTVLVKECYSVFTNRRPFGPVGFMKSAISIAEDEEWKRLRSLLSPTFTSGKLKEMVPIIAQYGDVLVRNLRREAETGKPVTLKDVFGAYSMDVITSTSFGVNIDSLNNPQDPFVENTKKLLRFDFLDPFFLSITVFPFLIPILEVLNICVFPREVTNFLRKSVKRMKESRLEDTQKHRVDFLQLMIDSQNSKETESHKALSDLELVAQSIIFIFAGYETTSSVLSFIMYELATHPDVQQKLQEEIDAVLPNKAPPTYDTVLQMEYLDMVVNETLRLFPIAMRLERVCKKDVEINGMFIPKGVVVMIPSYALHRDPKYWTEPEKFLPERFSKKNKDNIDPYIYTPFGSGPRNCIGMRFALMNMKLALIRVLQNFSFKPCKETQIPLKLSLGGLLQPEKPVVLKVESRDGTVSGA
Chain of Adenosine receptor A2a (P29274 whole entry): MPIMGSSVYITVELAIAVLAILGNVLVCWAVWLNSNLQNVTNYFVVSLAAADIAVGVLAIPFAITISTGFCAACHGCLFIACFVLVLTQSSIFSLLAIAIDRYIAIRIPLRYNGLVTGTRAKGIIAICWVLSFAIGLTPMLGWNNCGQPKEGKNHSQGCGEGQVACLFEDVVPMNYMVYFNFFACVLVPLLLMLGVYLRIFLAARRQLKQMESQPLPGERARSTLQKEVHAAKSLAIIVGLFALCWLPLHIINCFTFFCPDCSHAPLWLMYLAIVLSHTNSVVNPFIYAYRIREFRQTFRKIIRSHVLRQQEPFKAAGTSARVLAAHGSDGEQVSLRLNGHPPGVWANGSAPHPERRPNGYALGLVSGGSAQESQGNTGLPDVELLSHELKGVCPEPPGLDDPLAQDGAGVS
Chain of CYP2C9 (P11712 whole entry): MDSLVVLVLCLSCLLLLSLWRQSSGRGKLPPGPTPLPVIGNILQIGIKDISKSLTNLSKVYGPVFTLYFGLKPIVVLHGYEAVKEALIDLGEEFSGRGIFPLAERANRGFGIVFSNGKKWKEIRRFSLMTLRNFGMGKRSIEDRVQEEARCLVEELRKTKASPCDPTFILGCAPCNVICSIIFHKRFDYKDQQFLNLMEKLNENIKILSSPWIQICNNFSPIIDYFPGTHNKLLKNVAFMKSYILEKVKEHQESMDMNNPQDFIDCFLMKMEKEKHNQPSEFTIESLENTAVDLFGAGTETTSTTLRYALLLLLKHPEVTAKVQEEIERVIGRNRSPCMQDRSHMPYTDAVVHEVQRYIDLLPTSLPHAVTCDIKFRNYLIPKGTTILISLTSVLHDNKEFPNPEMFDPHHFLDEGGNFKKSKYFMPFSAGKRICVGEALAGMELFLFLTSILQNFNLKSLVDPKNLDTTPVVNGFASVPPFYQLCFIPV
Chain of CYP2C19 (P33261 whole entry): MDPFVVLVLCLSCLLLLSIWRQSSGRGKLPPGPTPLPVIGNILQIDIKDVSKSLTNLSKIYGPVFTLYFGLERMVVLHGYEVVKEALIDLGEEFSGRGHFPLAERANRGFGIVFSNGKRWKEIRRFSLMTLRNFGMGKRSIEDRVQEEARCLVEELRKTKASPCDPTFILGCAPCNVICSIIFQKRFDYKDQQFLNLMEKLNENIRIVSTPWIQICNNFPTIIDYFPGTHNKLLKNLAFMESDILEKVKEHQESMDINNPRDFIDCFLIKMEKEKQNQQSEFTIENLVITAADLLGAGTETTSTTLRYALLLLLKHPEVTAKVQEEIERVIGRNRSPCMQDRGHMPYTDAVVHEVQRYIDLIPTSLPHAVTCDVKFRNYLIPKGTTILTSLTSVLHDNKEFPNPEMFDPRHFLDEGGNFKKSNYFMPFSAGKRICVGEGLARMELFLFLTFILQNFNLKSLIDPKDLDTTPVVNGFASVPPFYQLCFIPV
Chain of CYP2D6 (P10635 whole entry): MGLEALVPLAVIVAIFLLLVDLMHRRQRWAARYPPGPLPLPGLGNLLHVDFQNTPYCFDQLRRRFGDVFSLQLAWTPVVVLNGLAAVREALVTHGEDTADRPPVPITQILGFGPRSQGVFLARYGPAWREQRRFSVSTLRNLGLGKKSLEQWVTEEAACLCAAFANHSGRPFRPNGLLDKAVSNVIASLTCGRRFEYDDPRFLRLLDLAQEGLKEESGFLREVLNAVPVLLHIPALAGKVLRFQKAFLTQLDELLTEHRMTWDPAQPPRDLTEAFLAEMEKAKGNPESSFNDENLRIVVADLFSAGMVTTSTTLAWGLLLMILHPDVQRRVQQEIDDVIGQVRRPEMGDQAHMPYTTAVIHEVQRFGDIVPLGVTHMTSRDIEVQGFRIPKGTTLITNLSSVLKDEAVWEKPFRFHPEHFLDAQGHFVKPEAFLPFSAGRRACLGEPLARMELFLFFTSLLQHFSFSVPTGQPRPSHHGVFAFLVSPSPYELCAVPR

SMILES: CCCn1c(OC2CCC(O)C2)nc2nc(C3CCCC3)[nH]c2c1=O (stereo not given)
- inhibition at 5 µM [1]: 4%
- remaining at 0.5 h [2]: 68%
- solubility thermodynamic [3]: 182 µM (≈ 63.1 µg/mL)
- Drug metabolism [4]: Metabolite_Detected
- Drug metabolism [5]: 0.12 nmol/min/mg
- fraction unbound at 5 µM [6]: 0.2
- Drug metabolism [7]: Metabolite_Detected
- inhibition at 5 µM [8]: 0%
- inhibition [9]: 6%
- half-life [10]: 18 min
- inhibition [11]: 0%
- Ki [12]: 57 nM
- solubility thermodynamic [13]: 2590 µM (≈ 897 µg/mL)
- clearance [14]: 48 mL/min/kg
- inhibition at 5 µM [15]: 3%
- Ki [16]: 9.6 nM
- Drug metabolism [17]: 0.1 nmol/min/mg
- solubility thermodynamic [18]: 276 µM (≈ 95.6 µg/mL)
- Vd [19]: 0.8 L/kg
- inhibition at 5 µM [20]: 5%
- AUC(0-t) [21]: 3 µM·h
- inhibition [22]: 35 to 41%
- inhibition [23]: 37%
- inhibition at 5 µM [24]: 0%
- remaining at 0.5 h [25]: 60%
